Measured values collected from several papers.
Protocols differ between the studies behind these lines.
PIK3CA C420R: Phosphatidylinositol 4,5-bisphosphate 3-kinase catalytic subunit alpha isoform (PIK3CA, Homo sapiens, UniProt P42336, C420R)
PIK3CA: Phosphatidylinositol 4,5-bisphosphate 3-kinase catalytic subunit alpha isoform (PIK3CA, Homo sapiens, UniProt P42336)
PIK3CA E545K: Phosphatidylinositol 4,5-bisphosphate 3-kinase catalytic subunit alpha isoform (PIK3CA, Homo sapiens, UniProt P42336, E545K)
PIK3CA H1047Y: Phosphatidylinositol 4,5-bisphosphate 3-kinase catalytic subunit alpha isoform (PIK3CA, Homo sapiens, UniProt P42336, H1047Y)
PIK3CA Q546K: Phosphatidylinositol 4,5-bisphosphate 3-kinase catalytic subunit alpha isoform (PIK3CA, Homo sapiens, UniProt P42336, Q546K)
PIK3CA E545A: Phosphatidylinositol 4,5-bisphosphate 3-kinase catalytic subunit alpha isoform (PIK3CA, Homo sapiens, UniProt P42336, E545A)
PIK3CA I800L: Phosphatidylinositol 4,5-bisphosphate 3-kinase catalytic subunit alpha isoform (PIK3CA, Homo sapiens, UniProt P42336, I800L)
PIK3CA M1043I: Phosphatidylinositol 4,5-bisphosphate 3-kinase catalytic subunit alpha isoform (PIK3CA, Homo sapiens, UniProt P42336, M1043I)
PIK3CA E542K: Phosphatidylinositol 4,5-bisphosphate 3-kinase catalytic subunit alpha isoform (PIK3CA, Homo sapiens, UniProt P42336, E542K)

SMILES	target	assay	setting	remaining binding [%]
CO[C@@H](C)c1c(Nc2ccc([C@H](N(C)C(=O)C3CCS(=O)(=O)CC3)C(F)(F)F)cc2)cnc2cc(Cl)nn12	PIK3CA C420R	cell-free assay, competition with immobilised ligand	1 µM	93
Cc1ccc(NC(=O)c2ccc(CN3CCN(C)CC3)cc2)cc1Nc1nccc(-c2cccnc2)n1	PIK3CA	cell-free assay, competition with immobilised ligand	0.1 µM	100
c1cncc(-c2cccc(Nc3nccc(NC4CCCCC4)n3)c2)c1	PIK3CA E545K	binding, competition with immobilised ligand	10 µM	94
O=C(NCCCN1CCOCC1)c1ccc(Nc2nccc(-c3cc4ccccc4s3)n2)cc1	PIK3CA C420R	binding, competition with immobilised ligand	1 µM	89
CCCOc1ccc([C@H]2[C@H](C(=O)O)[C@@H](c3ccc4c(c3)OCO4)CN2CC(=O)Nc2c(CC)cccc2CC)cc1	PIK3CA	cell-free assay, competition with immobilised ligand	1 µM	80
Cc1cnc(Nc2ccc(C(=O)N3CCC(N4CCCC4)CC3)cc2)nc1-c1cc2ccccc2s1	PIK3CA C420R	binding, competition with immobilised ligand	1 µM	83
CCN1CCN(Cc2ccc(C(=O)Nc3ccc(C)c(Oc4ccc5c(c4)CC(=O)N5)c3)cc2C(F)(F)F)CC1	PIK3CA	binding, competition with immobilised ligand	1 µM	86
C[C@@H](c1ccc(-n2cnc3c(N)ncnc32)cc1)N1CCc2nn(C)c(Cc3ccccc3)c2C1=O	Phosphatidylinositol 4,5-bisphosphate 3-kinase catalytic subunit alpha isoform (PIK3CA, Homo sapiens, UniProt P42336, H1047L)	binding, competition with immobilised ligand	0.1 µM	63
C[C@@H]1CCN(c2nccc(-c3cnn4ncccc34)n2)C1	PIK3CA H1047Y	binding	1 µM	93
Nc1cnc(N2CCc3cc(S(=O)(=O)Nc4c(F)cc(Cl)cc4F)cc(N4CCCC4=O)c32)nc1	PIK3CA	cell-free assay, competition with immobilised ligand	1 µM	76
COc1ccnn2ncc(-c3ccnc(N(C)C)n3)c12	PIK3CA C420R	binding	1 µM	78
O=C1CCc2cc(Nc3cc(OC4CCOCC4)c([N+](=O)[O-])cc3Cl)ccc2N1	PIK3CA C420R	cell-free assay, competition with immobilised ligand	1 µM	97
N[C@H]1CCN(c2nccc(-c3cnn4ncccc34)n2)C1	PIK3CA H1047Y	binding	1 µM	56
C[C@H](c1cccc(C#N)c1)n1cc(Cl)cc(C(N)=O)c1=N	PIK3CA Q546K	cell-free assay, competition with immobilised ligand	1 µM	100
CN(C)c1nccc(-c2cnn3ncccc23)n1	PIK3CA E545A	binding	1 µM	100
Nc1ncc2c(n1)-c1c([nH]c3ccc(C#CC4CC4)cc13)CCCC2	PIK3CA E545A	binding, competition with immobilised ligand	1 µM	89
O=C(NCCCN1CCOCC1)c1ccc(Nc2ncc(Cl)c(-c3ccc(Cl)s3)n2)cc1	PIK3CA I800L	binding, competition with immobilised ligand	1 µM	85
O=C(NCC1CCOCC1)c1n[nH]cc1NC(=O)c1c(F)cccc1F	PIK3CA	binding, competition with immobilised ligand	1 µM	100

SMILES	target	assay	setting	remaining binding [%]
CS(=O)(=O)N1CCCC(NC(=O)[C@H](CCC2CCCCC2)NC(=O)c2ccc(CNC(=O)c3cnc4ccccn34)cc2)C1 (stereo partly drawn)	PIK3CA	binding, competition with immobilised ligand	1 µM	37
O=C(c1ccc(Nc2ncc(Cl)c(-c3ccc(Cl)s3)n2)cc1)N1CCC(N2CCCC2)CC1	PIK3CA E545K	binding, competition with immobilised ligand	1 µM	70
COc1ncc2cc3ccccc3nc2c1C#N	PIK3CA I800L	cell-free assay, competition with immobilised ligand	5 µM	86
O=C(c1ccc(Nc2ncc(Cl)c(-c3cc4ccccc4s3)n2)cc1)N1CCC(N2CCCC2)CC1	PIK3CA Q546K	binding, competition with immobilised ligand	1 µM	90
CNC(=O)[C@@H]1CC[C@@H](n2c(-c3ccc4cnccc4c3)nc3ccc(C(=O)NCc4cccc(C(N)=O)c4)cc32)C1	PIK3CA H1047Y	binding, competition with immobilised ligand	1 µM	100
CN1CCN(c2ccc(Nc3nccc(-c4ccccc4)n3)cc2C(F)(F)F)CC1	PIK3CA M1043I	binding	10 µM	92
NS(=O)(=O)c1cc(NC(=O)C2(c3ccccc3Cl)CC2)ccc1Oc1cccc(Cl)c1	PIK3CA H1047Y	cell-free assay, competition with immobilised ligand	1 µM	76
C=CC(=O)N1CCC(C(=O)NCC(=O)N2CCN(c3nc(-c4cnc(N)nc4C(F)F)nc(N4CCOCC4)n3)CC2)CC1	PIK3CA E542K	binding, competition with immobilised ligand	1 µM	0
CN(c1nccc(-c2cnn3ncccc23)n1)C1CC1	PIK3CA E545A	binding	1 µM	100
FC(F)(F)Oc1cccc(-c2cnc3ccc(-c4ccncc4)nn23)c1	PIK3CA	cell-free assay, competition with immobilised ligand	5 µM	35
O=C(Nc1c[nH]nc1C(=O)NC1CCNCC1)c1cc(F)cc(F)c1	PIK3CA Q546K	binding, competition with immobilised ligand	1 µM	100
O=C(c1ccc(Nc2nccc(-c3cc4ccccc4s3)n2)cc1)N1CCC(N2CCCC2)CC1	PIK3CA H1047Y	binding, competition with immobilised ligand	1 µM	61
COc1cnc(Nc2cccc(S(N)(=O)=O)c2)nc1N1CCN(c2ccccc2)C(=O)C1	PIK3CA M1043I	binding, competition with immobilised ligand	1 µM	85
CN(C)c1nccc(-c2cnc3ncccn23)n1	PIK3CA M1043I	binding	1 µM	84
CS(=O)(=O)NCC[C@H](NC(=O)c1cncc2c1cnn2-c1ccc(F)cc1)c1ccnc(S(C)(=O)=O)c1	PIK3CA	cell-free assay, competition with immobilised ligand	1 µM	83
COc1cnc(Nc2cccc(S(N)(=O)=O)c2)nc1N1CCN(c2ccccc2)CC1	PIK3CA I800L	binding, competition with immobilised ligand	1 µM	83
CC1CCCN1c1nccc(-c2cnn3ncccc23)n1 (stereo not drawn)	PIK3CA H1047Y	binding	1 µM	88
CN1CCN(c2ccc(Nc3nccc(-c4cccc([N+](=O)[O-])c4)n3)cc2C(F)(F)F)CC1	PIK3CA E542K	binding	10 µM	36
